Measurements from ChEMBL document CHEMBL1152964, “Bicyclic cyanothiazolidines as novel dipeptidyl peptidase 4 inhibitors” (Bioorg Med Chem Lett, 2009).

Tests used:
Prolyl endopeptidase FAP = target: T1, Prolyl endopeptidase FAP (Homo sapiens, UniProt Q12884); test: Inhibition of human recombinant FAP expressed in Sf9 cells by fluorescence assay
T1 sequence (Q12884 whole entry): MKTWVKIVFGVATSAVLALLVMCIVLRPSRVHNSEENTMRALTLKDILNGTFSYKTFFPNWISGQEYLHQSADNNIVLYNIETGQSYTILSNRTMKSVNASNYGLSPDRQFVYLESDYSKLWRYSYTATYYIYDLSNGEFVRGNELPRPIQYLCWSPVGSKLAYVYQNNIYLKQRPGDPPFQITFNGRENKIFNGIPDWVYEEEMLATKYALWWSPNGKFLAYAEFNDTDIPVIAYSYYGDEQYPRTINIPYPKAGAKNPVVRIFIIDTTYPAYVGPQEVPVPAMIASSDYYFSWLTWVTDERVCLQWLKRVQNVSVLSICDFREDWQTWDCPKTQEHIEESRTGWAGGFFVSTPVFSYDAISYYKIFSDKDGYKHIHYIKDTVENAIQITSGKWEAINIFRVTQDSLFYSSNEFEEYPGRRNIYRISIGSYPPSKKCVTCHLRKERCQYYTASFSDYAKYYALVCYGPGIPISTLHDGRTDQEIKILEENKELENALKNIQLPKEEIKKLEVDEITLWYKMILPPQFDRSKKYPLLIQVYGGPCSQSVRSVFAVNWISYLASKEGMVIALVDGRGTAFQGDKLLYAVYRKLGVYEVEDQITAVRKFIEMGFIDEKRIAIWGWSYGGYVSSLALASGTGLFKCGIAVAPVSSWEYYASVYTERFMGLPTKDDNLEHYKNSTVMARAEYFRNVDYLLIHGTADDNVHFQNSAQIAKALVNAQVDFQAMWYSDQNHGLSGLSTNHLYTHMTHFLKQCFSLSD
Summary of the method: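 Recombinant human FAP, His-tagged, expressed in infected insect cells grown 48 h and purified by His-tag column. Enzyme preincubated with inhibitor (0.5 nM to 50 µM; dissolved in DMSO or 50 mM glycine pH 3.0) 10 min at 27 °C in 25 mM Tris pH 8. Ala-Pro AMC substrate was then added and AMC release read at ex 360/em 460 nm. IC50 was fitted by nonlinear regression.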

Dipeptidyl peptidase 4 = Dipeptidyl peptidase 4 (Homo sapiens, UniProt P27487); test: Inhibition of human recombinant DPP4 by fluorescence assay
Sequence of Dipeptidyl peptidase 4 (P27487 whole entry): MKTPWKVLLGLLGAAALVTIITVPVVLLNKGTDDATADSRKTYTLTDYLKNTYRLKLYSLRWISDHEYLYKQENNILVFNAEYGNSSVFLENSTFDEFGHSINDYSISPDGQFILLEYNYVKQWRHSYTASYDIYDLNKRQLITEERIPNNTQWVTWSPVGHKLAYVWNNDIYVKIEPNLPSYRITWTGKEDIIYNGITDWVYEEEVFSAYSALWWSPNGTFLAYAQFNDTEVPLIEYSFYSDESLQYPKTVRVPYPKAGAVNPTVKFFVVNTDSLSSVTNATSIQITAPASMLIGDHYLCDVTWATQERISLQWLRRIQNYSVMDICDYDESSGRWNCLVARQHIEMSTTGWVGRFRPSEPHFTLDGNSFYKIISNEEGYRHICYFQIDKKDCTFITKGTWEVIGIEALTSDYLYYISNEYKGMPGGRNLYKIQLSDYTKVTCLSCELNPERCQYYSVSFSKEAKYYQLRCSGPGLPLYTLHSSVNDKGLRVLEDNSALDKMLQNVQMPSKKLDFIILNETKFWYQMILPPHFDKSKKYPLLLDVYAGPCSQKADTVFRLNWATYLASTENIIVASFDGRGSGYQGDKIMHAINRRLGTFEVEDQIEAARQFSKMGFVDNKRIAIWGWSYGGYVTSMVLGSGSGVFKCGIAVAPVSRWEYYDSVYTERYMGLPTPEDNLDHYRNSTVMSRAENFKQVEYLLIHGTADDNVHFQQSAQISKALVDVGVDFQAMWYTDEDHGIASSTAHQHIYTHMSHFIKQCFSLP

Row | SMILES | IC50 (Prolyl endopeptidase FAP) [µM] | IC50 (Dipeptidyl peptidase 4) [µM]
1 | N#C[C@@H]1CS[C@H]2CC[C@H](N)C(=O)N12 |  | > 1.6
2 | N#C[C@@H]1CS[C@H]2C[C@@H](NCCc3ccccc3)C(=O)N12 |  | > 16
3 | N#C[C@@H]1CS[C@H]2CC[C@@H](N)C(=O)N12 |  | > 1.6
4 | N#C[C@@H]1CS[C@H]2C[C@](N)(CCc3ccccc3)C(=O)N12 | > 10 | 
5 | N#C[C@@H]1CS[C@H]2C[C@](N)(c3ccc(F)cc3)C(=O)N12 | > 10 | 
6 | N#C[C@@H]1CS[C@H]2C[C@](N)(c3ccccc3)C(=O)N12 | > 10 | 
7 | CC(C)C[C@@]1(N)C[C@@H]2SC[C@@H](C#N)N2C1=O | > 10 | 
8 | CC[C@H](C)[C@@]1(N)C[C@@H]2SC[C@@H](C#N)N2C1=O | > 10 | 
9 | N#C[C@@H]1CS[C@H]2C[C@](N)(Cc3ccccc3)C(=O)N12 | > 10 | 

Continued, values first:

Row | IC50 (Prolyl endopeptidase FAP) [µM] | IC50 (Dipeptidyl peptidase 4) [µM] | SMILES
10 | > 10 |  | CC(C)[C@@]1(N)C[C@@H]2SC[C@@H](C#N)N2C1=O
11 | > 10 |  | N#C[C@@H]1CS[C@H]2C[C@](N)(C3CCCC3)C(=O)N12
12 | > 10 |  | N#C[C@@H]1CS[C@H]2C[C@](N)(CC3CCCCC3)C(=O)N12
13 | > 10 |  | N#C[C@@H]1CS[C@H]2C[C@](N)(C3CCCCC3)C(=O)N12
14 | > 10 |  | CC[C@@]1(N)C[C@@H]2SC[C@@H](C#N)N2C1=O
15 |  | > 16 | N#C[C@@H]1CS[C@H]2C[C@@H](NC3CCCC3)C(=O)N12
